From PubChem BioAssay
WT yeast gro inh = growth inhibition of WT yeast, mitochondrial fusion screen; mitochondrial fusion phenotypic screen, WT strain; inhibition, % at 10 µM; 2.1% of 190,000 active; AID 1362; in the data active means inhibition above about 58%; tested in S. cerevisiae
Cl transport mod = KCC2 (human) Cl- transport modulation. Q9H2X9. KCC2 cells, thallium flux FluoZin-2 fluorescence. B-score of Tl+ flux slope (higher = more flux/activation; lower = inhibition) at 10 µM. 2.2% of 190,000 active. AID 1456;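 active means thallium flux slope and its plate-corrected score both differing from the plate sample mean at a set confidence after two filtering rounds, in either direction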;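 further: slope of fluorescence scaled to starting intensity during 10 to 20 s after thallium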
Target sequence (Q9H2X9 whole entry, looked up): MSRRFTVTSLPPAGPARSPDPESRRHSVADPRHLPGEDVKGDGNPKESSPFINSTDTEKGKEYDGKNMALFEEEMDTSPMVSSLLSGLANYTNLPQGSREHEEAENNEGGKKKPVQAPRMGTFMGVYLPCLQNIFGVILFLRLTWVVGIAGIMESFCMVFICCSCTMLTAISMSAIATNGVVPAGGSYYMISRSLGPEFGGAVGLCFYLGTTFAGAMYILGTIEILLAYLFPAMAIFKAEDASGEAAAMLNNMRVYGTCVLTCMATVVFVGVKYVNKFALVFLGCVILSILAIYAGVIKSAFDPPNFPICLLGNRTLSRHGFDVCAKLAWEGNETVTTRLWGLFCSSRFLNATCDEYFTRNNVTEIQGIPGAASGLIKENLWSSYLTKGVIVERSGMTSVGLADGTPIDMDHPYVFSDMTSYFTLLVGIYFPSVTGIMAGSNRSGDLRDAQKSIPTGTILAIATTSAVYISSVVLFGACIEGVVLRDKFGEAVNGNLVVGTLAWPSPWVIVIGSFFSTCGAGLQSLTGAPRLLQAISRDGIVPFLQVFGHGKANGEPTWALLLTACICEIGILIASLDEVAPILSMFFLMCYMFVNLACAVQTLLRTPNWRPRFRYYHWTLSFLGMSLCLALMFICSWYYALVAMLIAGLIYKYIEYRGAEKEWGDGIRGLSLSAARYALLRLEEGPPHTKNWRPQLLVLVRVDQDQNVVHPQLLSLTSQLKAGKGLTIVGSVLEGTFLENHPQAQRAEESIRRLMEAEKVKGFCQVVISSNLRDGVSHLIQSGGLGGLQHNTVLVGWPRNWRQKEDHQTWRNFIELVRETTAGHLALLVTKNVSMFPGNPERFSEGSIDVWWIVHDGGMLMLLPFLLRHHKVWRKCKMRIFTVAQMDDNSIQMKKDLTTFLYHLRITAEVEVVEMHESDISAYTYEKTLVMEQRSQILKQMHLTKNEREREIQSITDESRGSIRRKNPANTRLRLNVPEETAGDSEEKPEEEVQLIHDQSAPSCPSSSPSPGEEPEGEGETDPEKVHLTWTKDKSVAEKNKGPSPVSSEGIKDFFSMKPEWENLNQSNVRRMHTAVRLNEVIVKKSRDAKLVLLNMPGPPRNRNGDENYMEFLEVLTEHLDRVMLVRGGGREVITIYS
Pf gametocyte = inhibitors of late stage P. falciparum gametocyte viability; 0.065% of 150,000 active; inhibition, % at 10.9 µM; P. falciparum stage V gametocytes, ATP luminescence, 24 h;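 active means inhibition above the mean plus 3 SD of compounds within the control limits, set per campaign, cut at about 38% in these data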;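 further: 0% = DMSO wells and 100% = medium only without gametocytes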
b-catenin transl = beta-catenin nuclear translocation modulation. 0.3% of 190,000 active. HeLa beta-catenin nuclear translocation, immunofluorescence imaging. nuclear translocation activity, % at 5 µM;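 active means nuclear translocation activity above 50% at 5 µM, with a well cell count of 50 or more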;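 further: per-cell ratio of nuclear to cytoplasmic median beta-catenin stain intensity; plate controls were DMSO negative control for no effect and GSK-3 inhibitor IX positive control for full effect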
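System: Human HeLa cells, endogenous beta-catenin | Compound dosing: 5 µM primary, 0.02–20 µM confirmation | Timing: 24 h compound exposure at 37°C, 5% CO2 | Measured by: Fluorescence imaging of beta-catenin antibody stain plus DAPI | Read-out basis: % activation of per-cell nuclear versus cytoplasmic median beta-catenin signal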
MT stabilizer = stabilizes microtubules in HeLa cells. HeLa tubulin immunostaining HCS, 24 h; share of cells brighter than vehicle mean+2SD. % tubulin-high responders, % at 10 µM. AID 2205. 0.83% of 200,000 active;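 active means plate Z-score above 3 for both tubulin-high and condensed-nucleus cell shares, with cell loss under 80%, at 10 µM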;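 further: anti alpha tubulin signal scored within the nucleus-defined area of each cell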
Numbers without * were called inactive; / = not tested or not shown. A selection: hits, their analogues and other compounds. The true share with any hit is near 4%.

SMILES	WT yeast gro inh	Cl transport mod	Pf gametocyte	b-catenin transl	MT stabilizer
CCN1CCN(C(=O)c2cn(CCOC)c(=O)c3c2c2ccccc2n3C)CC1	23	-0.64	/	1	3
CC1(C(=O)OCC(=O)Nc2ccc3ccccc3c2)CC1(Cl)Cl (stereo unspecified)	66*	-0.12	5	-3	2
CCOC(=O)C1=C(C)NC(=O)NC1C(C)C (stereo unspecified)	/	/	15	/	/
CC(C)C(=O)Nc1ccc(C(=O)NNC(=O)CCCOc2ccc(Cl)cc2Cl)cc1	79*	/	/	2	2
CN(c1ccccc1)S(=O)(=O)c1ccc(NC(=S)NC(=O)c2ccccc2)cc1	30	3*	0	-1	3
CN(C1CCCCC1)S(=O)(=O)c1ccc(NC(=S)NC(=O)c2cccs2)cc1	/	17*	0	/	2
CCOC(=O)c1c(C)[nH]c(C(=O)N/N=C/c2cccc(OC)c2)c1C	19	-0.56	-21	0	20*
COc1ccc(-c2noc(-c3ccoc3C)n2)cc1	8	0.65	8	2	10*
O=C(O)c1ccc(-c2nc(-c3ccc(Cl)c(Cl)c3)cs2)cc1	75*	-2.3	/	9	2
CC(C)(C)OC(=O)C[C@H]1C/C=C\C[C@H](CC(=O)NCCO)C(=O)NC[C@@H](c2ccccc2)OC1=O	/	/	6	/	/
N#CC1=C(N)NC(SCC(=O)O)=C(C#N)C12CCCC2	10	-0.62	-18	-6	7
CC(C)(C)C(=O)NC1(C(F)(F)F)NC(=O)N(c2ccc(F)cc2)C1=O (stereo unspecified)	-4	-0.014	-2	0	2
C=CCc1c(C)nc2c(C)cccc2c1SC(=N)N	/	-0.37	4	-2	/
COc1ccc(NC(=S)N(CCc2c(C)[nH]c3ccc(C)cc23)Cc2ccco2)cc1	69*	0.083	/	-1	3
O=C(Nc1ccc2oc(-c3ccccc3)nc2c1)c1cccs1	2	-0.8	/	0	5
CCc1ccc(-c2ccc(SCC(=O)Nc3nnc(C)s3)nn2)cc1	-12	-0.65	/	-4	4
O=C(Nc1ccccc1)c1ccc(-c2ccc(Br)cc2)o1	74*	-0.045	-13	/	1
CC1=NNC(=O)/C1=C\c1cn(-c2ccccc2)nc1-c1ccc(F)cc1	90*	-0.37	/	5	22*
COc1ccc2ccccc2c1C(=O)/C=C\c1ccoc1	16	0.012	/	-2	5
CSc1nccc(-c2nn(-c3ccc(C)cc3)ccc2=O)n1	-13	/	20	/	57*
COc1cc(C)c(C)cc1S(=O)(=O)N1CCN(Cc2ccc3c(c2)OCO3)CC1	16	-0.64	19	/	3
O=C(CCn1c(=O)oc2ccccc21)N1CCN(c2ccccc2Cl)CC1	-12	-0.69	3	0	44*
Cc1cc2nnc(SCC(=O)NCc3ccco3)n2c2ccccc12	/	/	11	/	/
Cc1ccc(C(=O)CSc2nnc(-c3cccnc3)n2N)cc1	8	1	-2	9	30*
Cc1cc(N2CCCCC2)n2ncc(-c3ccc(Cl)cc3)c2n1	58*	0.11	-1	-2	3
SMILES	WT yeast gro inh	Cl transport mod	Pf gametocyte	b-catenin transl	MT stabilizer
COc1nc(N2CCCCCC2)nc(N2CCCCCC2)n1	64*	-0.27	-20	-6	5
Cn1c(C(=O)N(Cc2ccccc2)Cc2cccs2)cc2sccc21	48	-0.14	3	-4	1
CC(=O)C1=C(O)C(=O)N(c2ccc(Br)cc2)C1c1cccc([N+](=O)[O-])c1 (stereo unspecified)	/	/	7	/	/
CC1=Nc2cc(C(=O)NCc3ccco3)ccc2Sc2ccc(C)cc21	22	-2.4	/	73*	4
C[C@H](CO)N1C[C@H](C)[C@@H](CN(C)C(=O)Nc2ccc3c(c2)OCO3)Oc2ccc(NC(=O)CCC(F)(F)F)cc2C1=O	/	/	9	/	/
CCn1c(=O)cc(SCC(=O)NCc2cccnc2)c2ccccc21	16	/	4	0	2
CN(Cc1ccccc1)C(=S)NC(=O)c1ccc(-c2ccccc2)cc1	-5	29*	/	2	8
Cc1cc(NC(=O)c2ccccc2-c2ccccc2)ccc1Br	72*	-1	/	/	2
CC1=CN2C(=N)/C(=C/c3ccc([N+](=O)[O-])o3)C(=O)N=C2S1	86*	0.43	-16	-2	6
CN1CCN(C(=O)C2=C[C@H](c3ccc(C(F)(F)F)cc3)C[C@H](OCc3ccc(CO)cc3)O2)CC1	10	-2	/	-1	3
CN1CCN(CCCN2c3ccccc3Sc3ccc(Cl)cc32)CC1	94*	0.0045	/	-1	5
COC(=O)/C(=C/c1cn(C(C)=O)c2ccccc12)[N+](=O)[O-]	/	-0.0024	10	1	/
CSc1ccc(S(=O)(=O)Nc2ccc(S(=O)(=O)Nc3ccc(C)cc3)cc2)cc1	-4	/	17	1	3
CCOC(=O)c1c(C)oc2c1c(C(c1ccccc1)N1CCOCC1)c(O)c1ccccc12 (stereo unspecified)	67*	-0.036	-6	2	3
CC(C)(C)c1ccc(S(=O)(=O)Nc2ccc(Cc3ccncc3)cc2)cc1	59*	-0.68	/	3	4
Cc1ccc(NC(=S)c2nc3ccccc3[nH]2)cc1	55	33*	14	9	2
COc1ccc2c(c1)CCc1c(C(=O)N3CC4(C)CC3CC(C)(C)C4)noc1-2 (stereo unspecified)	73*	0.39	/	/	1
O=C(Nc1ccc(C2SCCS2)cc1)c1ccccc1	/	-0.14	17	-1	/
CCCCCCCOC(=O)c1nc(Cl)c(Cl)c(N)c1Cl	85*	-0.061	4	-1	2
COc1ccccc1NC(=O)c1ccc(NC(=O)CSc2n[nH]c(N)n2)cc1	-8	0.32	12	/	4
O=C(NC(=S)Nc1cc(-c2nc3ccccc3[nH]2)ccc1Cl)c1ccc2c(c1)OCO2	43	1.4	/	5	14*
CCSc1ncnc2sc3c(c12)CCC3	-4	0.93	/	/	2
CSc1ccc(/C=N/n2c(Cc3ccc(Br)cc3)n[nH]c2=S)cc1	71*	2.7	4	0	1
CN(C(=S)NC(=O)c1ccccc1Br)C1CCCCC1	16	31*	/	1	2
Clc1ccc(CN(Cc2ccc(Cl)cc2)c2nn[nH]n2)cc1	-15	-5.9*	-13	-1	2
SMILES	WT yeast gro inh	Cl transport mod	Pf gametocyte	b-catenin transl	MT stabilizer
C/C(=N\Nc1cc(-c2ccccc2)nc(-c2ccccc2)n1)c1ccc(O)c(C)c1	92*	0.06	-4	7	4
CC(C)(C)/C(O)=C(/C#N)c1nc2ccccc2[nH]1	3	/	7	/	1
COCCCNCCCOc1ccc(C(C)(C)c2ccccc2)cc1	45	1.4	/	/	4
O=C(Nc1ccccc1N1CCCCC1)c1ccco1	3	-0.34	/	0	2
COc1ccc(CCNc2oc(Cc3cccc4ccccc34)nc2C#N)cc1OC	34	-2.9	/	/	3
O=C(Nc1ccccc1-c1nc2ccccc2o1)c1ccc2c(c1)OCCO2	/	0.31	/	/	15*
COc1ccc(CN2CCCC(C(=O)c3ccc(SC)cc3)C2)cc1Cn1cccn1 (stereo unspecified)	31	/	-38	-2	6
CCOc1ccc(NC(=O)/C=C/c2ccccc2)c([N+](=O)[O-])c1	-11	1.2	/	10	24*
